# Bioassay records as filed in PubChem BioAssay.
# This is a sample that favours compounds with a hit; in the whole collection about 2.6% have one here.
# UCH37 DUB inh: inhibitors of human UCH37 deubiquitinase, primary screen, biochemical, Ub-AMC cleavage, fluorescence. 330,000 tested, 0.33% active. inhibition, % (concentration not given with the values). purified proteasome/UCH37. Ubiquitin carboxyl-terminal hydrolase isozyme L5 (Homo sapiens), Q9Y5K5. AID 588478, 2011;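 active = mean inhibition over replicate wells above about 20%, limit read from the data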;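 also: 0% = compound-free wells with enzyme and 100% = wells lacking proteasome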
# Target sequence (Q9Y5K5 whole entry, looked up): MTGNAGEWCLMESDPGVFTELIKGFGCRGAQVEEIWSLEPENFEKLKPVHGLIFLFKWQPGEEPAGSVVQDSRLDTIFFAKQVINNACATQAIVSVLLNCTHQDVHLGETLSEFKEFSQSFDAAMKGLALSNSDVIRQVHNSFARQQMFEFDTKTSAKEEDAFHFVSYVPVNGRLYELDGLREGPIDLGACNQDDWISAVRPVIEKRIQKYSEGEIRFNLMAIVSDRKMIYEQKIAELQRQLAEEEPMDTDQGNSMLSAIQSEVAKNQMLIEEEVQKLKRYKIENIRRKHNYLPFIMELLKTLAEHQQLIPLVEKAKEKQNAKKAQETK
#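 Schedule: 30 min plus 25 min, room temperature / Material: human UCH37 within purified proteasomes / Technique: AMC fluorescence intensity at 355/460 nm / Buffer or medium: pH 7.4 Tris-HCl (50 mM) with ovalbumin, ATP-MgCl2, DTT / Controls: wells without proteasome as full block, compound-free enzyme plus substrate as uninhibited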
# SENP8 block-1: human SENP8 protease inhibitors, primary screen, biochemical, fluorescence, Nedd8 protein substrate, uHTS | inhibition, % at 20 µM | Sentrin-specific protease 8 (Homo sapiens), Q96LD8 | recombinant SENP8 | 360,000 tested, 0.64% active | AID 602440, 2012; in the data active = inhibition mostly above about 40%, no sharp cut-off; inactive = mostly below about 27%
# Target sequence (Q96LD8 whole entry, looked up): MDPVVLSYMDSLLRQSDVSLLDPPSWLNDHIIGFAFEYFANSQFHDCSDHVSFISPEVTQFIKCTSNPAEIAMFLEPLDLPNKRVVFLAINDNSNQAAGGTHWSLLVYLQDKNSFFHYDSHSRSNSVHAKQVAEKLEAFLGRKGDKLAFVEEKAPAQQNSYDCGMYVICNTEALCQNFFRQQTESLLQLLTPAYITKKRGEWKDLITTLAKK
# SENP6 inh: SENP6 protease inhibitors, primary screen, biochemical, luminescence, uHTS | Sentrin-specific protease 6 (Homo sapiens), Q9GZR1 | Recombinant SENP6 catalytic domain, aminoluciferin luminescence | inhibition, % at 10 µM | 330,000 tested, 1.8% active;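 active = inhibition above about 50% at the single tested dose, limit read from the data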;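 also: plate controls were DMSO wells with enzyme for no effect and DMSO wells lacking enzyme for full effect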
# SENP8 block-2: SENP8 protease inhibitors, primary screen, biochemical, luminescence; purified SENP8, Z-RLRGG-aminoluciferin cleavage; inhibition, % at 10 µM; 330,000 tested, 1.2% active; in the data active = inhibition above about 50%
# SENP7 inh: SENP7 protease inhibitors, primary screen, biochemical, luminescence, uHTS; recombinant SENP7, Z-RLRGG-aminoluciferin luminescence, 40 min; inhibition, % at 5 µM; 330,000 tested, 1.5% active; Sentrin-specific protease 7 (Homo sapiens), Q9BQF6;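 active = inhibition above about 50% at the single test dose, limit read from the data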;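 also: plate controls were DMSO with enzyme for no effect and no enzyme buffer wells for full effect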
# SENP1 FRET inh: human SENP1 catalytic domain inhibitors, primary screen, biochemical, FRET, uHTS | AID 624204, 2012 | inhibition, % at 10 µM | recombinant SENP1 catalytic domain, CyPet-SUMO1-YPet FRET cleavage | 360,000 tested, 0.21% active | Sentrin-specific protease 1 (Homo sapiens), Q9P0U3;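 active = inhibition at least 30% at 10 µM, raw YFP signal under a set limit, fluorescence ratio 0.5 to 1.5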;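 also: 0% = enzyme with DMSO and 100% = no enzyme wells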
#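 material = recombinant human SENP1 catalytic domain, His6-tagged | quantity = 20 pM enzyme | reagent = 25 nM SUMO1 FRET substrate | compound dosing = 10 µM single point, 0.5% DMSO | timing = 50 min enzyme reaction, room temperature, light-protected | detection = FRET, CFP and YFP emission | control set = no-enzyme low, enzyme-DMSO high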
# SENP8 confirm: SENP8 protease inhibitors, retest, confirmation, biochemical, luminescence, single concentration; shares compounds with SENP7 inh; 6,200 tested, 40% active; Recombinant SENP8, Z-RLRGG-aminoluciferin luminescence, 60 min; inhibition, % at 12.5 µM;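 active = mean inhibition across replicates above about 50%, limit read from the data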
# SENP6 conf: SENP6 protease inhibitors, confirmation, biochemical, luminescence, single concentration; shares compounds with SENP7 inh; recombinant SENP6, Z-RLRGG-aminoluciferin luminescence; inhibition, % at 12.5 µM; 6,200 tested, 58% active
# SENP7 conf: SENP7 protease inhibitors, retest, confirmation, biochemical, luminescence, single concentration; shares compounds with SENP7 inh; recombinant SENP7, Z-RLRGG-aminoluciferin luminescence, 40 min; inhibition, % at 12.5 µM; 6,200 tested, 69% active; AID 488917, 2010
# Casp3 SENP sel: caspase-3 protease inhibitors, confirmation, selectivity assay for SENP inhibitor project, biochemical, single concentration. shares compounds with SENP7 inh. purified caspase-3, Z-DEVD-aminoluciferin luminescence, 60 min. inhibition, % at 12.5 µM. 6,200 tested, 60% active. AID 488918, 2010;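 active = mean inhibition above about 50%, limit read from the data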;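 also: plate controls were enzyme with DMSO for no effect and wells without caspase-3 for full effect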
# Luc interf: luminescence interference (SENP counter-screen); inhibition, % at 12.5 µM; 6,200 tested, 39% active; Pre-incubated SENP8/Z-RLRGG-aminoluciferin, luciferase luminescence interference; AID 488919; shares compounds with SENP7 inh;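 active = mean inhibition above about 50% when retested at one dose, limit read from the data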;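 also: plate controls were DMSO wells with completed reaction for no effect and substrate without enzyme for full effect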
# The depositor's hits bear a star; . = no result given.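 The calls were made as follows, unless noted: active = mean inhibition above about 50% in the one-dose retest (limit read from the data); inactive = the rest.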
SMILES,UCH37 DUB inh,SENP8 block-1,SENP6 inh,SENP8 block-2,SENP7 inh,SENP1 FRET inh,SENP8 confirm,SENP6 conf,SENP7 conf,Casp3 SENP sel,Luc interf
O=C(Nc1ccccc1C(=O)NN=Cc1ccccc1)c1ccco1,-1,.,.,.,.,.,.,.,.,.,.
N#CCON=C(c1ccccc1)c1ccncc1,4,.,.,.,.,.,.,.,.,.,.
C=CCNC(=S)NN=C(C)c1cccc(OC)c1,1,.,.,.,.,.,.,.,.,.,.
CC(=O)Nc1ccc2nc(NC(=O)c3ccc([N+](=O)[O-])s3)sc2c1,10,.,64*,41,22,.,6,8,4,20,-1
C=C(C)CNC(=S)NN=C1CCCCc2ccccc21,-1,.,.,.,.,.,.,.,.,.,.
CCCCCc1ccc(-c2cn(Cc3ccc(C(=O)c4ccccc4)cc3)nn2)cc1,3,20,8,0,8,1,.,.,.,.,.
O=c1c2sc(-c3ccccc3)cc2nc2n1CCCCC2,0,22,54*,37,43,9,38,37,74*,47,54*
O=C(NCc1ccc(C=NNC(=O)C(=O)Nc2ccccc2Br)o1)C(=O)Nc1ccccc1,5,.,.,.,.,.,.,.,.,.,.
CON=Cc1ccc(N2CCN(C(=O)c3cccc(Cl)c3)CC2)c([N+](=O)[O-])c1,5,.,.,.,.,.,.,.,.,.,.
COc1cccc(-n2c(O)c(C=NCc3ccccn3)c3ccccc3c2=O)c1,9,13,-10,-8,2,0,.,.,.,.,.
COc1ccc(C(=O)NN=Cc2ccc(OC(=O)c3ccccc3)cc2)cc1,-3,.,.,.,.,.,.,.,.,.,.
O=C(N/N=C/c1ccc(OC(=O)c2ccccc2Cl)cc1)c1ccccn1,.,-7,4,5,71*,1,12,11,15,29,10
Cc1ccc(S(=O)(=O)/N=C(/NC(=S)Nc2ccccc2)c2ccccc2)cc1,5,13,74*,37,47,-4,67*,65*,86*,35,28
c1csc(-c2ccc(N3CCOCC3)nn2)c1,-17,-52,54*,42,67*,1,57*,56*,86*,88*,63*
COc1ccc(C=Nn2c(=O)[nH]c3c([nH]c4ccc(Br)cc43)c2=O)cc1CN1CCOCC1,-1,.,.,.,.,.,.,.,.,.,.
CC(C)c1ccc(NC(=O)[C@H](NC(=O)[C@@H]2Cc3ccccc3CN2)c2ccccc2)cc1,0,8,-11,-4,4,-1,.,.,.,.,.
COc1ccccc1O,-4,0,4,4,5,-5,.,.,.,.,.
COc1cccc(CSc2nc3ccccc3[nH]2)c1,4,5,64*,77*,81*,2,0,79*,95*,80*,82*
CCC(=O)Nc1ccc(NC(=S)NC(=O)c2cc3ccccc3o2)cc1,1,14,-6,4,3,-1,.,.,.,.,.
Nc1ccc(Br)c2cccnc12,25*,35,85*,75*,62*,-24,27,63*,33,2,-3
CC(=O)OCC(=O)Nc1ccc([N+](=O)[O-])cc1Cl,6,12,7,-2,6,1,.,.,.,.,.
